Laboratory results taken from ChEMBL document CHEMBL4513216, “Probing the Open Global Health Chemical Diversity Library for Multistage-Active Starting Points for Next-Generation Antimalarials” (ACS Infect Dis, 2020).

Assay: Toxicity liver stage against HepG2, at 10uM
Assay type: cell-based
Set-up: test concentration 10 uM, cell line HepG2-A16-CD81EGFP
Conditions: human, HepG2-A16-CD81EGFP cells; read-out: INHIBITION
Summary of the method: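 Uninfected HepG2-A16-CD81EGFP cells, 3 × 10^3 per well, 1536-well, plated on prespotted compound at 10 μM final, parasite-free screening media added to match infected plates; puromycin 10 μM positive, DMSO 0.5% negative; run in parallel with 48 h PbLuc assay at 37 °C, 5% CO2; viability by CellTiter-Glo luminescence, normalized to controls.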

| Structure (SMILES) | cytotoxicity at 10 µM [%] |
| --- | --- |
| CC(C)n1c(C(=O)N2CCCC2)nc2c1CCN(C)C2 | 15.3 |
| COc1ccc(Br)c(C(=O)NCCNc2ccc(C(F)(F)F)cn2)c1 | 12.7 |
| CC(Cn1cccn1)NCCS(=O)(=O)c1ccc(Cl)cc1 (stereo not given) | -6.19 |
| Cn1nnc2cc(C(=O)N3CCCC3Cc3ccccc3)ccc21 (stereo not given) | -14.7 |
| NC(=O)NCC1CCCCN1C(=O)c1cccc(Cl)c1 (stereo not given) | -7.6 |
| Cn1nnnc1SC1CCN(c2ccccc2Cl)C1=O (stereo not given) | 5.12 |
| CC(=O)c1ccc(-c2cc(C(F)(F)F)cc(N(C)C)n2)cc1 | 4.02 |
| O=C(NCCNc1ccccn1)N1CCC(O)CC1 | -8.66 |
| Cn1ncc2c(N3CCC(CCO)CC3)nc(C(C)(C)C)nc21 | 14.6 |
| CN1CC(Oc2ccccc2)=NC(SCC(=O)c2ccccc2)=N1 | -6.17 |
| CNC(=O)[C@H]1C[C@@H]2CN(C(=O)c3ccsc3)C[C@@H]2N1S(C)(=O)=O | -2.42 |
| O=C(Cc1ccc(F)cc1)NCC1CCN(Cc2ccsc2)CC1 | -7.15 |
| CC(C(=O)N(C)Cc1nnc2n1CCC2)S(C)(=O)=O (stereo not given) | -6.56 |
| CN(C)Cc1nn(C)c2c1CN(C(=O)c1ccc[nH]1)C2 | 9.22 |
| O=C([C@H]1C[C@H]2OCC[C@H]2N(CC2CC2)C1)N1CCCC1 | -0.542 |
| Cc1ccc(C)c(CN2C[C@@H]3CC[C@H]2CN(C(=O)c2cccnc2)C3)c1 | 3.41 |
| CCN1C(=O)C[C@@H]2[C@@H]1CCN2S(=O)(=O)c1ccc(OC)cc1 | 0.434 |
| O=c1c2cccnc2ccn1Cc1nccn1C1CC1 | -4.87 |
| Cc1nn(C)c(N2CCOCC2)c1CNCc1cscn1 | -8.07 |
| O=C(c1cnccn1)N1CCC2(CCCN(Cc3ccoc3)C2)C1 (stereo not given) | -139 |
| CN1CCN(Cc2cccnc2)Cc2cccnc21 | -76.9 |
| Cc1ccc(CNCc2c(C(C)C)nn(C)c2N2CCOCC2)s1 | -3.03 |
| CCc1cnc2c(c1Nc1ccccc1OC)c(=O)n(C)c(=O)n2C | 6.87 |
| CN(C)C1CCCN(C(=O)NCCC(C)(C)C)C1 (stereo not given) | -0.317 |
| Cc1ccncc1C(=O)N1C[C@@H]2CN(c3ncccn3)C[C@]2(C(=O)O)C1 | 2.36 |
| Cc1nc(CN2CCN(C(C)c3nc(C4CC4)no3)CC2)no1 (stereo not given) | -6.34 |
| O=C(Nc1cccnc1)[C@H]1CN(Cc2ccco2)C[C@H]2OCC[C@@H]12 | -114 |
| Cc1noc(C)c1S(=O)(=O)NCC(C)(O)c1ccc2c(c1)OCO2 (stereo not given) | 0.331 |

| Structure (SMILES) | cytotoxicity at 10 µM [%] |
| --- | --- |
| CCC(=O)NCCCn1c(-c2cccnc2C)cc2cccnc21 | 3.84 |
| CCOC(=O)CN1CCC2(CC1)CC(=O)c1ccc3ccccc3c1O2 | 3.33 |
| CC(C(=O)NC1CCCCC1)N1CCc2[nH]nc(C(F)(F)F)c2C1 (stereo not given) | 5.15 |
| CN(C)[C@@H]1CCN(S(C)(=O)=O)[C@H]1Cc1ccccc1 | 11.7 |
| CCN(Cc1noc(CC(C)C)n1)C[C@]1(O)CCCN2CCCC[C@@H]21 | -6.91 |
| CN(CCOCC1CC1)C(=O)Nc1ccc([S+](C)[O-])cc1 (stereo not given) | 19.4 |
| CN(C)C(=O)Cn1c2c(ccc1=O)CC(NCc1cccnc1)CC2 (stereo not given) | 18 |
| CC(C)(C)CC(=O)N1CSCC1C(=O)NC1=NCCS1 (stereo not given) | 17.9 |
| Cc1ccc(S(=O)(=O)N(C)Cc2nccs2)cc1N(C)C | -9.78 |
| CC(C)C(C)n1nccc1NC(=O)Cn1cnc2ccccc21 (stereo not given) | 10.8 |
| CS(=O)(=O)N1CCC2(CCN(C(=O)c3cccs3)CC2)CC1 | -108 |
| CCc1nccn1CC(=O)N1C[C@@H]2CC[C@H]1CN(C(=O)N(C)C)C2 | -4.67 |
| COc1ccccc1OCCCN1C(=O)CCNC1=O | -3.7 |
| CCN(C)c1ncnc2c1CCN(C(=O)c1ccccn1)CC2 | -2.23 |
| CC(C)OCc1cccc(NC(=O)N(C)Cc2ncnn2C)c1 | 4 |
| COC(=O)Nc1ccc(CNc2cncc(-n3cccn3)n2)cc1 | -5.78 |
| CC(C)(C)n1ncc(NCC(O)c2ccc(F)c(F)c2)c(Cl)c1=O (stereo not given) | 54.1 |
| Cc1ccsc1CN(C)C(=O)Cn1nc(-c2ccc(F)cc2)oc1=O | 1.31 |
| NC(=O)c1cccc(CC2CCN(C(=O)CCCN3CCOCC3)C2)c1 (stereo not given) | -11.3 |
| CN(C)CCN1CCCC12CCN(C(=O)c1ccncc1)CC2 | 6.29 |
| O=C(CCn1ccc(=O)[nH]c1=O)N1CCC(Oc2ccccn2)CC1 | -1.47 |
| CC(Cn1cccn1)NCc1nc(-c2cccnc2)no1 (stereo not given) | -0.813 |
| O=C(NCc1cnc2n1CCN(Cc1ccoc1)C2)c1ccno1 | -93 |
| Cc1cc(N(Cc2cccs2)C2CC2)n2nc(C(F)(F)F)nc2n1 | -2.1 |
| CS(=O)(=O)CCOCCNc1ccc(C(F)(F)F)cc1C#N | 2.31 |
| Cc1ccc(=O)n(CC2(O)CCN(Cc3cccs3)CC2)n1 | -5.72 |
| Cc1cccc(NCCOc2cccc(C#N)c2)c1C(N)=O | -3.59 |
